What all share (type): functional, cell-based
The subject of one experiment is MCF7. Briefly: Cytostatic activity against human MCF7 cells after 96 hrs by colorimetric microculture assay. Conditions: MCF7, 96 h. The method in brief: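 MCF-7 cells at 10⁴ per well, preincubated 24 h, then treated at 37 °C for 96 h with varying doses dissolved in DMSO alongside DMSO controls. Read-out: MTT colorimetry at 595 nm, viability as a fraction of control absorbance. IC50 fitted from concentration-effect curves; three experiments, mean with standard deviation.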

The next experiment has as its system HeLa. Briefly: Cytostatic activity against human HeLa 229 cells after 48 hrs by colorimetric microculture assay. The method in brief:
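HeLa-229 cells plated at 4 × 10³ per well and cultured 24 h before treatment at 37 °C for 48 h with varying doses in DMSO, DMSO controls included. MTT colour measured at 595 nm. Percent viability relative to control; IC50 from concentration-effect curves. Mean of three experiments, SD given.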

The next experiment relates to HL-60. Briefly: Cytostatic activity against human HL60 cells after 24 hrs by colorimetric microculture assay. Conditions: HL-60, 24 h. The method in brief:
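MTT assay: HL-60 cells seeded at 10⁴ per well, grown 24 h in culture medium, then exposed at 37 °C for 24 h to varying doses of compounds dissolved in DMSO, with DMSO controls. Absorbance read at 595 nm. Viability taken as treated over control absorbance. IC50 derived from concentration-effect curves; means of three experiments with standard deviation.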

Broadly, the IC50 is the concentration needed to halve the response being measured. Low readings indicate inhibition by little substance, high ones a need for much substance.

Each structure is given as a SMILES string. A value given as a limit tells only on which side of the number the result lay.

As for `OC[C@@H](O)[C@H]1O[C@@H](n2cnc3c(Cl)ncnc32)[C@H](O)[C@@H]1O`, the IC50 in the experiment on MCF7, in the experiment with HeLa and with HL-60 was greater than 100 µM in each case.

Consider `OC[C@@H](O)[C@H]1O[C@@H](n2cnc3c(Cl)nc(Cl)nc32)[C@H](O)[C@@H]1O`, for which the IC50 in the experiment with MCF7 was 54.2 µM; in the experiment on HeLa, 47.1 µM; in the experiment on HL-60 it was greater than 100 µM.

Regarding `Nc1ncnc2c1ncn2[C@@H]1O[C@H]([C@H](O)CO)[C@@H](O)[C@H]1O`, the 50% inhibitory concentration (IC50) in the experiment on MCF7, in the experiment on HeLa and in the experiment on HL-60 was greater than 100 µM in each case.

As for `Nc1nc(Cl)nc2c1ncn2[C@@H]1O[C@H]([C@H](O)CO)[C@@H](O)[C@H]1O`, the IC50 in the experiment with MCF7, with HeLa and in the experiment with HL-60 was greater than 100 µM in each case.

Consider `CNc1ncnc2c1ncn2[C@@H]1O[C@H]([C@H](O)CO)[C@@H](O)[C@H]1O`, for which the half-inhibitory concentration (IC50) in the experiment with MCF7, with HeLa and in the experiment with HL-60 was greater than 100 µM in each case.

For `CNc1nc(Cl)nc2c1ncn2[C@@H]1O[C@H]([C@H](O)CO)[C@@H](O)[C@H]1O`, the IC50 in the experiment on MCF7, with HeLa and with HL-60 was greater than 100 µM each time.

Consider `OC[C@@H](O)[C@H]1O[C@@H](n2cnc3c(-c4ccccc4)ncnc32)[C@H](O)[C@@H]1O`, for which the 50% inhibitory concentration (IC50) in the experiment with MCF7, in the experiment with HeLa and in the experiment on HL-60 was greater than 100 µM throughout.

Turning to `CCOc1nc(Cl)nc2c1ncn2[C@@H]1O[C@H]([C@H](O)CO)[C@@H](O)[C@H]1O`, the IC50 with MCF7, in the experiment with HeLa and with HL-60 was greater than 100 µM each time.

Turning to `CC(=O)OC[C@@H](OC(C)=O)[C@H]1O[C@@H](n2cnc3c(Cl)ncnc32)[C@H](OC(C)=O)[C@@H]1OC(C)=O`, the IC50 is greater than 100 µM in the experiment on MCF7, greater than 100 µM in the experiment with HeLa and 79.3 µM in the experiment with HL-60.

Turning to `CC(=O)OC[C@@H](OC(C)=O)[C@H]1O[C@@H](n2cnc3c(-c4ccccc4)ncnc32)[C@H](OC(C)=O)[C@@H]1OC(C)=O`, the 50% inhibitory concentration (IC50) in the experiment with MCF7, in the experiment on HeLa and in the experiment with HL-60 was greater than 100 µM each time.

On to `CC(=O)OC[C@@H](OC(C)=O)[C@H]1O[C@@H](n2cnc3c(Cl)nc(Cl)nc32)[C@H](OC(C)=O)[C@@H]1OC(C)=O`, for which the concentration for half-maximal inhibition (IC50) stood at 22.4 µM in the experiment on MCF7, 24.2 µM in the experiment on HeLa and 16.1 µM in the experiment with HL-60.

Regarding `CC(=O)O[C@H]1[C@@H](OC(C)=O)[C@H](n2cnc3c(Cl)nc(Cl)nc32)O[C@@H]1[C@H](O)CO`, the IC50 in the experiment with MCF7 turned out to be 36.3 µM; with HeLa, 36.3 µM; in the experiment on HL-60, 45 µM.

For the compound `CC(=O)OC[C@@H](OC(C)=O)[C@H]1O[C@@H](n2cnc3c(N)nc(Cl)nc32)[C@H](OC(C)=O)[C@@H]1OC(C)=O`, the concentration for half-maximal inhibition (IC50) in the experiment on MCF7, in the experiment with HeLa and in the experiment on HL-60 was greater than 100 µM throughout.

Values taken from ChEMBL document CHEMBL1629493, “Synthesis and cytostatic activity of purine nucleosides derivatives of allofuranose” (Eur J Med Chem, 2010).
